Screens from PubChem BioAssay.
Rows were chosen to be rich in hits. Some 4.3% of all compounds tested hit in one or more screens of this group.
Beta2AR agonist: beta2AR agonists driving receptor internalization, primary screen, cell-based, FAP fluorogen, flow cytometry | Beta-2 adrenergic receptor (Homo sapiens), P07550 | Am2.2-beta2AR cells | response, % (concentration not given with the values) | hit rate 0.43% among 340,000 | AID 504454, 2011;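 active = response above a set limit, near 3 SD of response in nonfluorescent compounds, cut at about 42% in these data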
HTR2A ag: mouse Htr2a agonists via beta-arrestin recruitment, primary screen, cell-based, luminescence. CHO-K1 mHTR2A beta-arrestin complementation; percent of 30 µM serotonin response. hit rate 0.66% among 360,000. activation, % at 7.6 µM. 5-hydroxytryptamine receptor 2A (Mus musculus), P35363;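 active = activation above a run cutoff, the mean activation of all tested compounds plus 3 SD, cut at about 14% in these data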
Target sequence (P35363 whole entry, looked up): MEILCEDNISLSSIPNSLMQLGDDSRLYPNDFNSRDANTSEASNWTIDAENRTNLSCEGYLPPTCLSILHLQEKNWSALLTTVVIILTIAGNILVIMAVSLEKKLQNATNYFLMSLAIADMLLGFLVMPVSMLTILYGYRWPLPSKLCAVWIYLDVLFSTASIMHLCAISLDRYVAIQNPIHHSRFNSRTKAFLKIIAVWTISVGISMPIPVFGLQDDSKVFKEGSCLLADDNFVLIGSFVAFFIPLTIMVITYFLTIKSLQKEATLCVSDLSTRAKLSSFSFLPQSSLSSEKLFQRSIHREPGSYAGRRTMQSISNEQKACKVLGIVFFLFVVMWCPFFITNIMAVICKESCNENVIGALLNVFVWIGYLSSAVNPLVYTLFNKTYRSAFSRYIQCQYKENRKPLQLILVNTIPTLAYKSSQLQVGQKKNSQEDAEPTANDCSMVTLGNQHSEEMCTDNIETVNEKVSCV
MC4R ag barr: MC4R agonists recruiting beta-arrestin, primary screen, cell-based, luminescence, agonist arm of biased-ligand search. Melanocortin receptor 4 (Homo sapiens), P32245. U2OS MC4R beta-arrestin complementation; percent of melanotan II response, DMSO zero. activation, % at 8.9 µM. hit rate 0.98% among 360,000. AID 540308, 2011;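 active = activation above a per-plate cutoff, the mean activation of sample wells on that plate plus 3 SD, cut at about 8% in these data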
TAAR1 agonist: human TAAR1 agonists, primary screen, Fluo-8 calcium fluorescence, CHO RD-HGA16 cells | Trace amine-associated receptor 1 (Homo sapiens), Q96RJ0 | vehicle wells 0%, saturating PEA agonist 100% | activation, % at 3 µM | hit rate 0.99% among 360,000;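 active = activation above the mean activation of all test compounds in the run plus 3 SD, cut at about 38% in these data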
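Benchmarks: low control DMSO, high control PEA (EC100); System: CHO RD-HGA16 cells carrying human TAAR1 plus Gα16; Detection: Fluo-8 fluorescence, 5 s baseline then 140 s kinetic read; Schedule: 17-24 h plating, Fluo-8 75 min 37 °C, 30 min RT; Read-out basis: % activation from peak over basal fluorescence ratio, DMSO-to-PEA scaled.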
TAAR1 antag: human TAAR1 antagonists, primary screen, Fluo-8 calcium fluorescence, CHO RD-HGA16 cells; Trace amine-associated receptor 1 (Homo sapiens), Q96RJ0; antagonist; inhibition, % at 3 µM; hit rate 1.5% among 360,000;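 active = inhibition above a per-plate cutoff, the mean inhibition of test compounds on that plate plus 3 SD, cut at about 49% in these data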
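Test system: hTAAR1-expressing CHO RD-HGA16 cells, Gα16-coupled; Probe or stimulus: EC80 β-phenethylamine stimulus; Compound dosing: single nominal final test compound concentration of 3 µM; Timing: 140 s kinetic read after compound, 140 s after agonist; Signal: Fluo-8 calcium-sensitive fluorescence; Measure: % inhibition of agonist calcium response; Controls: DMSO and EC80 PEA controls.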
MC4R antag cAMP: MC4R antagonists of cAMP signaling, primary screen, cell-based, TR-FRET, antagonist arm of biased-ligand search; hit rate 0.48% among 360,000; inhibition, % at 6.5 µM; Melanocortin receptor 4 (Homo sapiens), P32245; MC4R-expressing cells, MTII-stimulated cAMP, LANCE TR-FRET; AID 540295, 2011;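 active = inhibition above its plate's cutoff, the mean of tested wells on that plate plus 3 SD, cut at about 29% in these data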
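Assay system: U2OS-MC4R stable cell line; Also added: Melanotan II; Technique: Eu-cAMP/anti-cAMP TR-FRET, emission 671 nm; Times: 30-min compound, 1-h challenge, 1-h detection, room temperature.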
nonsel antag count: nonselective antagonists in TAAR1 counter-screen cells, counter-screen for hTAAR1 antagonist project, cell-based, fluorescence, calcium; shares compounds with TAAR1 antag; counterscreen cell line, antagonist mode; inhibition, % at 3 µM; hit rate 77% among 2,400; AID 651780, 2012; in the data active = inhibition above about 22%;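 also: CHO-Ga16 host cells stimulated with ATP at an EC80 level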
TAAR1 ant conf: human TAAR1 antagonists, retest of hits, confirmation, cell-based, fluorescence; shares compounds with TAAR1 antag; TAAR1-expressing cells, fluorescence antagonist read-out; inhibition, % at 3 µM; hit rate 40% among 2,400; in the data active = inhibition above about 49%;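 also: CHO-Ga16 host cells challenged with agonist PEA near its EC80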
Ga16 nonsel ag: calcium activation in Ga16-expressing cells, counter-screen for TAAR1 antagonist project, cell-based, fluorescence. AID 651953, 2012. hit rate 18% among 2,400. shares compounds with TAAR1 antag. activation, % at 3 µM. agonist counterscreen; in the data active = activation above about 12%
TAAR1 ag counter: TAAR1 activation by candidate antagonists – cell-based, fluorescence, counter-screen for TAAR1 antagonist project; hTAAR1 cell line, agonist mode; activation, % at 3 µM; shares compounds with TAAR1 antag; hit rate 2% among 2,400; AID 651955, 2012; in the data active = activation above about 37%;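 also: CHO cells stably expressing TAAR1 with calcium dye readout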
Each line names hits and unclear results; the compound was inactive in the other large screens (follow-up assays come after a bar, where shown); ! = not active in a repeat.

Cc1cc(C)cc(NCc2cc(=O)oc3cc(-c4ccccc4)c(O)cc23)c1	none
Cc1cccc(NC(=O)c2cccc(N3C(=O)C4C5C=CC(C6CC56)C4C3=O)c2)c1 (configuration not stated)	TAAR1 antag 58 | nonsel antag count 35 | TAAR1 ant conf inactive | Ga16 nonsel ag inactive | TAAR1 ag counter inactive
O=C(NCCn1cc(SCc2ccc(F)cc2)c2ccccc21)c1c(F)cccc1F	TAAR1 antag 73.5 | nonsel antag count 30.8 | TAAR1 ant conf inactive | Ga16 nonsel ag inactive | TAAR1 ag counter inactive
CC(=O)Nc1ccc(NC(=O)C2CCN(S(C)(=O)=O)CC2)cc1	none (no result: Beta2AR agonist)
O=C(NC(=S)Nc1ccc(Br)cn1)c1cccs1	none
OC[C@@H]1CN(Cc2ccc(Cl)cc2)C[C@H](n2cnc3c(N4CCCC4)ncnc32)O1	none (no result: Beta2AR agonist)
O=C(NCc1ccccc1)c1[nH]c(C(F)(F)F)nc1-c1ccccc1	none (no result: Beta2AR agonist, MC4R ag barr, MC4R antag cAMP)
COc1ccc(N(CC(=O)NCCSc2ccccc2)S(=O)(=O)c2ccccc2)cc1	TAAR1 antag 65.3 | nonsel antag count 21.6 | TAAR1 ant conf inactive | Ga16 nonsel ag inactive | TAAR1 ag counter inactive
COc1ccc(C(=O)N/N=C(\C)c2ccccn2)cc1OC	none
Cc1ccc(CNC(=O)CC2(CC3=NS(=O)(=O)c4ccccc4N3)CCCC2)cc1	TAAR1 antag 66 | nonsel antag count 32 | TAAR1 ant conf 51 | Ga16 nonsel ag inactive | TAAR1 ag counter inactive
COc1ccccc1CCn1cnc(-c2cccc(Br)c2)c1CC(C)C	none (no result: Beta2AR agonist, HTR2A ag, MC4R ag barr, MC4R antag cAMP)
CCC(C)Sc1cccc(-c2nc3ccc(C)cn3c2NC2CCCCC2)c1 (configuration not stated)	TAAR1 antag 57.4! | nonsel antag count 35.1 | TAAR1 ant conf 48.8 | Ga16 nonsel ag inactive | TAAR1 ag counter inactive
CCC1C(c2ccccc2)N(C)C(c2ccccc2)CC1(O)c1ccccc1 (configuration not stated)	none
Cc1cc(N2CCN(S(C)(=O)=O)C[C@@H]2C)ccc1N1CCN(Cc2ccccc2)[C@@H](C)C1	none (no result: Beta2AR agonist, HTR2A ag, MC4R ag barr, MC4R antag cAMP)
COC(=O)c1cc2c(c3c4ccccc4n(S(=O)(=O)c4ccc(OC)cc4)c13)C(=O)N(Cc1ccc(N(C)C)cc1)C2	none (no result: Beta2AR agonist, HTR2A ag, MC4R ag barr, MC4R antag cAMP)
COc1ccc(CC(=O)Oc2ccccc2Cl)cc1S(=O)(=O)N1CCOCC1	none
CC(=O)Nc1sc(N/N=C/c2ccc(C)cc2)nc1-c1ccc(C)cc1	TAAR1 antag 53.2 | nonsel antag count inactive | TAAR1 ant conf inactive | Ga16 nonsel ag inactive | TAAR1 ag counter inactive
O=C(CCc1ccccc1)N/N=C\c1cc2c(cc1Br)OCO2	none
CCO[C@H]1OC(C(=O)NCc2nc3ccccc3[nH]2)=C[C@@H](c2csc3ccccc23)[C@@H]1CCCO	TAAR1 antag 54 | nonsel antag count 26 | TAAR1 ant conf inactive | Ga16 nonsel ag inactive | TAAR1 ag counter inactive
COc1ccc(N(CC(=O)NCCSc2ccccc2)S(=O)(=O)c2ccccc2)c(OC)c1	TAAR1 antag 58.7 | nonsel antag count 32.6 | TAAR1 ant conf 54.6 | Ga16 nonsel ag inactive | TAAR1 ag counter inactive
CC(C)CN1CCCC(N2CCN(c3cccc(Cl)c3)CC2)C1 (configuration not stated)	none
COc1ccc(N(CC(=O)NCCSc2ccccn2)S(=O)(=O)c2ccccc2)c(OC)c1	TAAR1 antag 50.1 | nonsel antag count 26.7 | TAAR1 ant conf inactive | Ga16 nonsel ag inactive | TAAR1 ag counter inactive
Cc1ccc(NC(=O)Cn2nc(C(=O)O)c3ccccc3c2=O)cc1S(=O)(=O)N1CCOCC1	none
COc1cccc(-c2cc(NC=O)c3ncc(-c4ccc(OC)c(OC)c4)n3c2)c1	none (no result: Beta2AR agonist)
Cc1ccc2nc(-c3cccc(SC4CCCCC4)c3)c(NCc3ccccc3)n2c1	TAAR1 antag 84.2 | nonsel antag count 37.0 | TAAR1 ant conf 60.6 | Ga16 nonsel ag inactive | TAAR1 ag counter inactive
CC1(C)CC(=O)C=C(c2ccc(COC(=O)c3ccc(-c4ccccc4)cc3)cc2)C1=O	none (no result: Beta2AR agonist)
CCCCNc1c(-c2ccc(SC3CCCCC3)c(OC)c2)nc2ccc(C)cn12	TAAR1 antag 73.6 | nonsel antag count 36.2 | TAAR1 ant conf inactive | Ga16 nonsel ag inactive | TAAR1 ag counter inactive
O=C(N[C@H](Cc1ccccc1)C(=O)N1CCN(CC(=O)N2CCCC2)CC1)[C@H]1O[C@@H](n2ccc(=O)[nH]c2=O)[C@H](O)[C@@H]1O	none (no result: Beta2AR agonist, HTR2A ag, MC4R ag barr, MC4R antag cAMP)
COc1cc(NC(=O)COc2ccccc2Cl)ccc1NC(=O)c1cccs1	TAAR1 antag 57 | nonsel antag count 24 | TAAR1 ant conf inactive | Ga16 nonsel ag inactive | TAAR1 ag counter inactive
CC(=O)c1ccc(-c2cccc(-c3nc4ccccn4c3NC3CCCCC3)c2)cc1	TAAR1 antag 58.7 | nonsel antag count 23.3 | TAAR1 ant conf inactive | Ga16 nonsel ag inactive | TAAR1 ag counter inactive
CC(OC(=O)/C=C/c1ccco1)C(=O)NC1CCCCC1C (configuration not stated)	none
COc1ccc(-c2cn(CCC(=O)O)c(C)n2)cc1	none
O=C(NCCN1C(=O)S/C(=C\c2ccccc2)C1=O)C1CCN(S(=O)(=O)c2cccs2)CC1	TAAR1 antag 67 | nonsel antag count 46 | TAAR1 ant conf 52 | Ga16 nonsel ag 15 | TAAR1 ag counter inactive
COc1ccccc1N(CC(=O)NCCSc1ccccc1)S(=O)(=O)c1ccccc1	TAAR1 antag 75.8 | nonsel antag count 29.8 | TAAR1 ant conf inactive | Ga16 nonsel ag inactive | TAAR1 ag counter inactive
